Variants at the floor of the assay were thinned out.
B1: tRNA (parent)
chain: GUUCCGUUGGCGUAAUGGUAACGCGUCUCCCUCCUAAGGAGAAGACUGCGGGUUCGAGUCCCGUACGGAACG

Variants of: B1
Experiment: yeast fitness relative to wild type (ratio to wild type); higher = fitter; tRNA-Arg(CCU), competitive growth, 37 C, YPD
Procedure, shortened: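 Changes in genotype frequencies gave Darwinian fitness relative to wild type. Frequencies were read by 100-nucleotide paired-end sequencing of gene amplicons before and after pooled Saccharomyces cerevisiae strains, carrying tRNA-Arg(CCU) gene variants at the native locus, were competed in YPD at 37°C for 24 hours in six replicates. A genotype was kept only with ≥ 100 starting reads, and estimates < 0.5 were set to 0.5.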
G6C G23A C49U showed a yeast fitness of no more than 0.5. For G12C C22U C31A C60G, the yeast fitness was no more than 0.5. C4U C11U C30G gave a yeast fitness of no more than 0.5. Work on U2C C29A yielded a yeast fitness of 0.659. Variant G17C G25C U26A C29G A36U G39A C46U C55U has a yeast fitness of no more than 0.5. Variant C4U C27G has a yeast fitness of 0.656. G10A C29G G56C U59A gave a yeast fitness of no more than 0.5. Variant U26A A40C U54A has a yeast fitness of no more than 0.5. Work on C11U C29U G67A yielded a yeast fitness of 0.57. G10A A21U A42G showed a yeast fitness of no more than 0.5. G52A G56A gave a yeast fitness of 0.727. Variant C27A A70C has a yeast fitness of 0.787. With C4A G9C C11G G44A C60U G67C the yeast fitness was no more than 0.5. For G6C A15G, the yeast fitness was 0.808. For G9C A14G C66U, the yeast fitness was no more than 0.5. A21U C22U G51C G52A U59G gave a yeast fitness of no more than 0.5. A14G A15C C24G A45G showed a yeast fitness of no more than 0.5. In the case of C29G G50A A57U A70U, the yeast fitness is reported as no more than 0.5. Work on C22U C24A U28G yielded a yeast fitness of 0.542. Variant C4G A21U G41C U53C A65C has a yeast fitness of 0.535. Work on U3C U32G A40C G41A yielded a yeast fitness of no more than 0.5. C11U C27A G48A U53A C61G showed a yeast fitness of no more than 0.5. With U7C G18A C22G the yeast fitness was 0.586. With G10C A70U the yeast fitness was 0.75. A21C A57G gave a yeast fitness of 0.708. In the case of U7C U26C C49U, the yeast fitness is reported as no more than 0.5. For C22G U35A, the yeast fitness was 0.614. Work on U26C U54C yielded a yeast fitness of 0.887. With A14C C27G A69U the yeast fitness was 0.561. For G6C C27U A45G U64A, the yeast fitness was 0.67. Work on C24U G25A C30U C46A yielded a yeast fitness of 0.829. In the case of U2C U7A C24A A37G A42U G48C U54A, the yeast fitness is reported as no more than 0.5. In the case of C29G U32A A65U, the yeast fitness is reported as no more than 0.5. For C60A C66G, the yeast fitness was 0.773. C24A C33U showed a yeast fitness of 0.601. Variant C22A C27G U28A C30A C34G G48C has a yeast fitness of no more than 0.5. Work on C5G G68U yielded a yeast fitness of 0.678. In the case of A14G C34G C60G A70C, the yeast fitness is reported as no more than 0.5. With C11A A14C C34A A70U the yeast fitness was no more than 0.5. Work on C4U A40U U47C yielded a yeast fitness of 0.643. U3A A15C U35A G52C C55A gave a yeast fitness of no more than 0.5. In the case of A40C A42C C49G, the yeast fitness is reported as no more than 0.5. For A43C G52A, the yeast fitness was 0.887. A15G A36C G50A gave a yeast fitness of no more than 0.5. For C4A U28G C31U A40C A57G, the yeast fitness was no more than 0.5. U13G A45C G48A gave a yeast fitness of 0.898. For U26G A42C U47C, the yeast fitness was 0.816. A15U A21C C24G C29U A42C gave a yeast fitness of no more than 0.5. With C31G C33U U53C U54G C55A the yeast fitness was no more than 0.5. Work on U47C A57G C62U yielded a yeast fitness of no more than 0.5. C24A C31U A45U A69U showed a yeast fitness of no more than 0.5. With C34A A57G the yeast fitness was 0.715. U32G C61U C66U A69G gave a yeast fitness of no more than 0.5. With A20U C30G A69U the yeast fitness was 0.59. With U13A G23C C27G U53C C61A G68A the yeast fitness was 0.584. G12A C24U C55G A70U gave a yeast fitness of 0.531. Work on C4G C22U C49A yielded a yeast fitness of no more than 0.5. Variant C5G A65U G67C has a yeast fitness of 0.569. For G6C C11U C31G A36G, the yeast fitness was 0.66. Variant U7A A20G C29A has a yeast fitness of 0.544. Work on G44C U54C U64A G68A yielded a yeast fitness of no more than 0.5. C5A G10C C22U A43G G58C C66G gave a yeast fitness of no more than 0.5. Work on A21G C33G C34G U47A G50A yielded a yeast fitness of no more than 0.5. Work on C4G C5G C34G A57G A65G C66U yielded a yeast fitness of no more than 0.5. With U3G U16C G48U the yeast fitness was 0.633. In the case of C11U C24G C33A A40C A69C, the yeast fitness is reported as 0.72. Work on C5G U8C C27G C33G U35A yielded a yeast fitness of no more than 0.5. For C34U A36U C66U A69U, the yeast fitness was 0.612. For C11G U13G A20C C27G C29A, the yeast fitness was no more than 0.5. With U28G G38C C62G C66U the yeast fitness was no more than 0.5. U3A C5A C33G C34U C61G showed a yeast fitness of no more than 0.5. In the case of G18C C24G A36C G38C U54C G58C, the yeast fitness is reported as no more than 0.5. U3A C46G gave a yeast fitness of 0.982. With U16A G17C A43U A45C C46A the yeast fitness was 0.613. Work on U16A C34A A40U G44A yielded a yeast fitness of no more than 0.5. A43C A65U showed a yeast fitness of 0.753. For C11U C30G, the yeast fitness was 0.694. G25A A42U A65C G67U gave a yeast fitness of no more than 0.5. In the case of A21G G58C U59C G63A, the yeast fitness is reported as 0.701. C31A A45U showed a yeast fitness of 1.02. G63A G67A A69G showed a yeast fitness of no more than 0.5. C29A G67C showed a yeast fitness of 0.646. For C22U A42G U53C C55G A70U, the yeast fitness was no more than 0.5. In the case of G10C G51C C61U, the yeast fitness is reported as no more than 0.5. Work on U19A C60G A70C yielded a yeast fitness of 0.502. For C30U C31G C33U A37C A65C, the yeast fitness was no more than 0.5. Work on C29G C61U C66A yielded a yeast fitness of no more than 0.5. For C5A C22U G39A U47C C61U, the yeast fitness was no more than 0.5. For A14C G23A C29U U35C G48A, the yeast fitness was no more than 0.5. G38U C60A gave a yeast fitness of 0.541. With A36U C62A the yeast fitness was 0.611. For A15G C22G U35C A43U, the yeast fitness was 0.556. C24G C29U G50A gave a yeast fitness of no more than 0.5. G58U C66A A70C showed a yeast fitness of 0.665. C4A U47A A70G gave a yeast fitness of 0.536. In the case of U47C U54C, the yeast fitness is reported as 0.843. Variant C33U G44C C60U A69G has a yeast fitness of no more than 0.5. Variant G25C C61A C66U has a yeast fitness of no more than 0.5. With A43C G48A A57C G68U the yeast fitness was 0.701. For C46G U59C, the yeast fitness was 1.05. Work on C11A A21G C22G A37G yielded a yeast fitness of no more than 0.5. Variant G41C G56A has a yeast fitness of 0.825. For G39A U64C, the yeast fitness was 1.01. Variant G17C U28A C34G G38A U59A has a yeast fitness of no more than 0.5. Work on U7G C22A U64C A70C yielded a yeast fitness of no more than 0.5. Work on U19G C22G C34U C61G yielded a yeast fitness of no more than 0.5. Variant C61U A65G G68A has a yeast fitness of 0.705. For C4U C27U A57C C61U, the yeast fitness was no more than 0.5. U19A C22G gave a yeast fitness of 0.919. Work on G6A A20C C61G G68C yielded a yeast fitness of no more than 0.5. Work on U13A C29G A43G G67A yielded a yeast fitness of no more than 0.5. Work on G25A A70U yielded a yeast fitness of 1.01. C30U C34G showed a yeast fitness of 0.715. In the case of U7A C34G U59G G68U, the yeast fitness is reported as no more than 0.5. With U3G C22A C24U U35G A45U A65U A70U the yeast fitness was no more than 0.5. Work on U7C C11A G67U yielded a yeast fitness of no more than 0.5. Variant G44C C60G has a yeast fitness of 0.59. For U19C C24G A37U U47A C66A, the yeast fitness was no more than 0.5. Variant U2C U28A G67A has a yeast fitness of no more than 0.5. C22U C49G showed a yeast fitness of 0.87. A14G C27G C30U C31G showed a yeast fitness of 0.76. With U8G C11U U16C A42U the yeast fitness was 0.749. C5A A15G A36G showed a yeast fitness of no more than 0.5. In the case of G50C A57G, the yeast fitness is reported as 0.789. Work on U26G C29U A65U yielded a yeast fitness of no more than 0.5. A37U G44A A57C C61G showed a yeast fitness of 0.625. In the case of U7A G9C C24A A43U G52A C60G A69U A70C, the yeast fitness is reported as no more than 0.5. In the case of A20C C46G, the yeast fitness is reported as 1.02. For C5A U16A C22G A37U, the yeast fitness was 0.717. Work on C24U G58C yielded a yeast fitness of 0.89. Variant A14U G58A C61U has a yeast fitness of 0.509. A21C A42G A69C A70G gave a yeast fitness of 0.543. U8C U19A A57C U64A showed a yeast fitness of no more than 0.5. For U3C U19G A43U A65G G68A, the yeast fitness was no more than 0.5. For A20U A37C A43U, the yeast fitness was 0.59. For C34A G41A C62U, the yeast fitness was no more than 0.5. For G12A A21G A40U, the yeast fitness was 0.564. For U13A A40G, the yeast fitness was 0.733. With U8C A57U the yeast fitness was 0.788. With U3A G17C A20C U28A C46A C61A the yeast fitness was no more than 0.5. Work on G6A G12C A36C yielded a yeast fitness of no more than 0.5. With A20U G38C G68U the yeast fitness was no more than 0.5. Variant C61G A65G C66U A69G has a yeast fitness of 0.646. A20C A57U A65U gave a yeast fitness of 0.571. For G10C A36U U53A C60A, the yeast fitness was 0.548. Variant C11G A14G G39C C55U has a yeast fitness of no more than 0.5. For C5U G48A A69C, the yeast fitness was 0.758. For C5G C62G A65U, the yeast fitness was no more than 0.5. With A14C C27G C46G C55G the yeast fitness was no more than 0.5. Variant U13C G23C U47C has a yeast fitness of no more than 0.5. With U2G U7C C55U C62G C66A the yeast fitness was no more than 0.5. In the case of G9C G12A C22U C24U G58A, the yeast fitness is reported as no more than 0.5. Work on C29U C33G G52A G58C yielded a yeast fitness of 0.596. G48A G67A showed a yeast fitness of 0.91. C22A C55U showed a yeast fitness of 0.918. For U8C G10C A42G A43G C55U, the yeast fitness was 0.724. For A20U A37U C55U, the yeast fitness was no more than 0.5. Work on U2G G51A G58C yielded a yeast fitness of 0.562. In the case of C22U C24A C27U, the yeast fitness is reported as no more than 0.5. With U3C C4U U35C A70U the yeast fitness was 0.544. For U26C U47A, the yeast fitness was 0.721. With G17C C49G the yeast fitness was 0.743. For C5A G17A G44C, the yeast fitness was 0.532. C24A C27G C29A A70G showed a yeast fitness of no more than 0.5. C30G A37C C46G gave a yeast fitness of no more than 0.5. U7C G10A C24G C34U A43U gave a yeast fitness of no more than 0.5. Work on C11A G18A G67A yielded a yeast fitness of no more than 0.5.
